Experimental data as given in ChEMBL document CHEMBL4020760, “Discovery of a Small Molecule Probe That Post-Translationally Stabilizes the Survival Motor Neuron Protein for the Treatment of Spinal Muscular Atrophy” (J Med Chem, 2017).
Values after ≈ are worked out from the molar mass of the structure shown. Active and inactive are the calls of the source. The calls are words filed in the database; no cut-off is given here. Peptide text beside a SMILES is read from it. * marks the point of attachment. Cbz = O=C(OCc1ccccc1)*

Key:
[1] = target: Survival motor neuron protein (Homo sapiens) (UniProt Q16637); test: Stabilization of human SMN protein expressed in HEK293 cells expressing SMN2 promoter after 24 hrs by luciferase reporter gene assay relative to control; type: cell-based
Method in brief: (§1)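 SMN2-luc reporter cells seeded at 25,000/well overnight, then treated 24 h with six doses (3-fold serial dilutions, top final 10 or 30 μM), 0.1% DMSO. Firefly and Renilla luciferase read by dual-luciferase assay, normalized to DMSO as percent; EC50 and maximal activation from curves. Mean ± SEM, ≥3 trials.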

Plasma [2] = test: Half life in mouse plasma after 60 mins; type: ADME, cell-free; conditions: 1 h
Liver [3] = test: (§2) Half life in mouse liver microsomes; type: ADME, microsome; conditions: microsomes
Method in brief: (§3)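 Compound stability in mouse and human liver microsomes, expressed as half-life in min.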

Homo sapiens [4] = organism: Homo sapiens; test: Inhibition of proteasome in HEK293 cells assessed as increase in polyubiquitinated protein level at 1 and 10 uM incubated for 2 hrs by SDS-PAGE analysis; type: cell-based
Method in brief: (§4)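 HEK293 cells pretreated 2 h with test compound or MG-132 (1 and 10 μM), then DMSO or cycloheximide (10 μM) added and incubated a further 6 h; final DMSO 0.2%. Lysates run on 4–15% gradient SDS-PAGE; anti-ubiquitin blot for polyubiquitinated proteins, tubulin as loading control.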

Homo sapiens [5] = organism: Homo sapiens; test: Inhibition of proteasome in HEK293 cells assessed as stabilization of SMN protein by measuring increase in SMN protein half life at 10 uM by pulse-chase experiment; type: cell-based
HEK293 [6] = test: Effect on cycloheximide-induced reduction in basal level of polyubiquitinated protein level in HEK293 cells at 1 uM pretreated for 2 hrs followed by cycloheximide addition measured after 6 hrs by SDS-PAGE analysis; type: functional, cell-based; conditions: Homo sapiens; method in brief: as §4
[7] = target: Survival motor neuron protein (Homo sapiens) (UniProt Q16637); test: Stabilization of SMN protein in 3813T fibroblasts derived from human SMA patient assessed as increase in SMN protein level at 2 uM after 48 hrs by SDS-PAGE and immunoblot
Method in brief: (§5)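 hTERT-immortalized SMA patient 3813T fibroblasts seeded at 6000/well, next day dosed for 48 h at indicated concentrations, 0.1% DMSO. Lysed in boiling buffer (150 mM NaCl, 10 mM Tris pH 8.0, 2% SDS), run on 10% SDS-PAGE, SMN immunoblotted, normalized to tubulin or actin as fold over DMSO; one-way ANOVA with Dunnett.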

Plasma [8] = test: Cmax in mouse plasma at 20 mg/kg, ip after 30 mins; type: ADME, organism-based; parameters: dose 20 mg/kg, route intraperitoneal; conditions: in vivo, 0.5 h, BLD = below limit of detection
[9] = Aqueous solubility of the compound at pH 7.4; type: physicochemical; conditions: aqueous solution
Method in brief: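 Kinetic solubility measured in aqueous medium at pH 7.4.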

[10] = target: Survival motor neuron protein (Homo sapiens) (UniProt Q16637); test: Stabilization of SMN protein in 3813T fibroblasts derived from human SMA patient assessed as increase in SMN protein level at 2 uM after 48 hrs by SDS-PAGE and immunoblot
[11] = target: Survival motor neuron protein (Homo sapiens) (UniProt Q16637); test: Stabilization of SMN protein in 3813T fibroblasts derived from human SMA patient assessed as increase in SMN protein level after 48 hrs by SDS-PAGE and immunoblot; method in brief: as §5
[12] = Cmax in mouse brain at 20 mg/kg, ip; type: ADME, organism-based; parameters: dose 20 mg/kg, route intraperitoneal
[13] = target: Survival motor neuron protein (Homo sapiens) (UniProt Q16637); test: Stabilization of SMN protein in 3813T fibroblasts derived from human SMA patient assessed as increase in SMN protein level after 48 hrs by SDS-PAGE and immunoblot
Liver [14] = test: Half life in human liver microsomes; type: ADME, microsome; method in brief: as §3
[15] = Cmax in mouse plasma at 20 mg/kg, ip; type: ADME, organism-based; parameters: dose 20 mg/kg, route intraperitoneal; conditions: plasma
Brain = test: Cmax in mouse brain at 20 mg/kg, ip after 30 mins; type: ADME, organism-based; parameters: dose 20 mg/kg, route intraperitoneal; conditions: in vivo, 0.5 h, BLD = below limit of detection
HEK293 [16] = test: Stabilization of human […] expressed in HEK293 cells expressing SMN2 promoter after 24 hrs by luciferase reporter gene assay relative to control; type: cell-based; conditions: in the assay text read “SMN protein” for “SMN mRNA”; method in brief: as §1
[17] = target: Survival motor neuron protein (Homo sapiens) (UniProt Q16637); test: Stabilization of human luc fused SMN protein expressed in HEK293 cells at 10 uM after 24 hrs in presence of 10 uM cycloheximide by luciferase reporter gene assay; type: cell-based
Method in brief: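 SMN2-luciferase reporter cells were maintained in high-glucose DMEM with 10% FBS, Pen/Strep and hygromycin at 37 °C. They were treated at the same time with cycloheximide (10 μM), to block protein synthesis, and with compound or DMSO. Cells were lysed at set time points, and SMN2-luc (firefly) and Renilla-luc activities were read by dual-luciferase assay.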

[18] = target: Survival motor neuron protein (Homo sapiens) (UniProt Q16637); test: Stabilization of SMN protein in HEK293 cells assessed as increase in SMN protein half life at 10 uM by pulse-chase experiment; type: cell-based
[19] = Stabilization of human […] expressed in HEK293 cells expressing SMN2 promoter after 24 hrs by luciferase reporter gene assay; type: cell-based; conditions: HEK293, 24 h; method in brief: as §1
Renilla = test: Effect on renilla recombinant luciferase protein expressed in HEK293 cells at 10 uM after 24 hrs in presence of 10 uM cycloheximide by renilla luciferase reporter gene assay; type: cell-based
Method in brief: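 SMN2-luc reporter cells given cycloheximide (10 μM) together with compound (10 μM) or DMSO. Lysed at set time points; SMN-luc and Renilla-luc activities measured.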

[20] = as §2; type: ADME, microsome; conditions: liver microsomes; method in brief: as §3
HEK293 [21] = test: Effect on human luciferase-tagged SMN mRNA expressed in HEK293 cells assessed as SMN exon 7 included transcript at 10 uM after 24 hrs by qRT-PCR relative to GAPDH mRNA expression; type: cell-based
Method in brief: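 SMN2-luciferase reporter cells treated with compound; total RNA isolated with Trizol, DNase I treated and reverse transcribed. SYBR Green qPCR for SMN exon 7-included and full-length transcripts, with GAPDH as reference.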

HEK293 [22] = test: Inhibition of autophagy in HEK293 cells assessed as increase in LC3-2 level at 10 uM after 8 hrs by immunoblot analysis; conditions: Homo sapiens
HEK293 [23] = test: Inhibition of autophagy in HEK293 cells assessed as increase in p62 level at 10 uM after 8 hrs by immunoblot analysis; conditions: Homo sapiens

Sequence of Survival motor neuron protein (Homo sapiens) (Q16637 whole entry, the tested form may be a part): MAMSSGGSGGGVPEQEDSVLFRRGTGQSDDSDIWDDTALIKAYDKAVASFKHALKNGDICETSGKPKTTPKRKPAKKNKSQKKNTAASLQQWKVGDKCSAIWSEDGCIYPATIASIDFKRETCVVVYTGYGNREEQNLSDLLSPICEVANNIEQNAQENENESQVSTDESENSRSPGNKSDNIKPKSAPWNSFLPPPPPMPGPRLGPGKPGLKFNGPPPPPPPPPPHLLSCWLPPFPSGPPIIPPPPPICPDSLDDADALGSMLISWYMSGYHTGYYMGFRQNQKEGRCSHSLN

CC(C)c1cc(C(=O)Nc2nc3ccccc3s2)no1
Activity [1]: 124%

CC(C)c1cc(C(=O)N(C)c2ccc(F)c(Cl)c2)no1
Activity [1]: inactive
t1/2 (Plasma [2]): 5 min

Cc1ccc(NC(=O)c2cc(C(C)C)on2)cc1
Activity [1]: 200%

O=C(Nc1ncc(C2CCC2)s1)c1ccc(F)c(Cl)c1
t1/2 (Liver [3]): < 5 min

COc1cccc(NC(=O)c2cc(C(C)C)on2)c1
Activity [1]: 147%

CC(C)c1cc(C(=O)Nc2nccs2)no1
Activity [1]: 166%

CC(C)C[C@@H](C=O)NC(=O)[C@H](CC(C)C)NC(=O)[C@H](CC(C)C)NC(=O)OCc1ccccc1 (Cbz-Leu-Leu-Leu-aldehyde)
inhibition (Homo sapiens [4]): Active
inhibition (Homo sapiens [5]): Active
Activity (HEK293 [6]): Active

CC(C)c1cc(C(=O)Nc2cccnc2)no1
Activity [1]: 94%

CC(C)c1cc(NC(=O)Nc2ccc(F)c(Cl)c2)no1
Activity [1]: inactive

O=C(Nc1ccc(F)c(Cl)c1)c1ccon1
Activity [1]: inactive

CCc1cc(C(=O)Nc2ccc(F)c(Cl)c2)no1
Activity [1]: 165%

O=C(Nc1ccc(F)c(Cl)c1)c1cc(C2CCCCC2)on1
Activity [1]: inactive

CC(C)(C)c1cc(C(=O)Nc2ccc(F)c(Cl)c2)no1
Activity [1]: 140%

Cc1cc(C(=O)Nc2ccc(F)c(Cl)c2)no1
Activity [1]: inactive

CC(C)c1cc(C(=O)Nc2ccc(Cl)cc2)no1
Activity [1]: 168%

CC(C)c1cc(C(=O)Nc2ccncc2)no1
Activity [1]: inactive

CC(C)c1cc(NC(=O)c2ccc(F)c(Cl)c2)no1
Activity [1]: 188%
t1/2 (Plasma [2]): 183 min

O=C(Nc1ccc(F)c(Cl)c1)c1cc(C2CCCC2)on1
Activity [1]: inactive

CC(C)c1cc(C(=O)Nc2ccccc2Cl)no1
Activity [1]: 114%

CC(C)c1cc(C(=S)Nc2ccc(F)c(Cl)c2)no1
Activity [1]: 120%

CC(C)c1cc(C(=O)Nc2ccccc2F)no1
Activity [1]: 175%
t1/2 (Plasma [2]): 9 min

Cc1cccc(NC(=O)c2cc(C(C)C)on2)c1
Activity [1]: 150%

CC(C)c1cc(C(=O)Nc2ccccn2)no1
fold change (FC) [7]: 2
Cmax (Plasma [8]): Bld
solubility kinetic [9]: 77 µM (≈ 17.8 µg/mL)
fold change (FC) [10]: 2
t1/2 (Liver [3]): > 120 min
Activity [11]: Dose-dependent effect
Cmax [12]: 5 to 6 ng/mL
Activity [1]: 195%
Activity [13]: Dose-dependent effect
t1/2 (Liver [14]): > 120 min
Cmax [15]: 2 to 3 ng/mL
Cmax (Brain): Bld
t1/2 (Plasma [2]): < 5 min

CC(C)c1nc(NC(=O)c2ccc(F)c(Cl)c2)cs1
Activity [1]: 131%

COc1cc2c(c(OC)c1OC)C(c1cc(Br)ccc1F)CC(=O)N2 (stereo unspecified)
Activity (HEK293 [16]): 186%
Activity [17]: Active
Activity [18]: inactive
EC50 [19]: 8.3 µM
Activity (Renilla): Active

CC(C)Cc1cc(C(=O)Nc2ccc(F)c(Cl)c2)no1
Activity [1]: 180%

CC(C)c1cc(CNc2ccc(F)c(Cl)c2)no1
Activity [1]: 137%

CC(C)c1cc(C(=O)Nc2nc3ccccc3[nH]2)no1
solubility kinetic [9]: 12 µM (≈ 3.24 µg/mL)
t1/2 (Liver [3]): < 5 min
Activity [1]: 211%

CC(C)c1cc(C(=O)Nc2cccc(F)c2)no1
solubility kinetic [9]: 49 µM (≈ 12.2 µg/mL)
t1/2 (Liver [3]): < 5 min
Activity [1]: 180%

COc1ccccc1NC(=O)c1cc(C(C)C)on1
Activity [1]: 80%

CC(C)c1cc(C(=O)Nc2ncco2)no1
Activity [1]: inactive

CC(C)c1cc(C(=O)Nc2ccccc2)no1
solubility kinetic [9]: 59 µM (≈ 13.6 µg/mL)
t1/2 (Liver [3]): < 5 min
Activity [1]: 190%
t1/2 (Plasma [2]): 8 min

O=C(Nc1ccc(F)c(Cl)c1)c1cc(Cc2ccccc2)on1
Activity [1]: 116%

O=C(CCCCCCC(=O)Nc1ccccc1)NO
Activity [17]: Active
Activity (Renilla): Active

CC(C)c1cc(C(=O)NC2Cc3ccccc3C2)no1
Activity [1]: inactive

Cc1ccccc1NC(=O)c1cc(C(C)C)on1
Activity [1]: 125%

O=C(Nc1ccc(F)c(Cl)c1)c1cc(-c2ccccc2)on1
Activity [1]: inactive

CC(C)c1cc(C(=O)N2CCc3ccccc32)no1
Activity [1]: 164%
t1/2 (Plasma [2]): < 5 min

CC(C)c1cc(NC(=O)c2ccc(F)c(Cl)c2)on1
Activity [1]: 137%

CC(C)c1cc(C(=O)Oc2ccc(F)c(Cl)c2)no1
Activity [1]: inactive

CC(C)c1cc(C(=O)Nc2ccc(F)c(Cl)c2)no1
solubility kinetic [9]: 6 µM (≈ 1.7 µg/mL)
Activity [17]: Active
half-life [20]: ≤ 5 min
Activity [18]: Active
Activity (HEK293 [21]): inactive
Activity [1]: 242%
Activity (Renilla): inactive
t1/2 (Plasma [2]): 13 min

CC(C)c1cc(C(=O)Nc2nc3ccccc3n2C)no1
Activity [1]: 219%

Cc1c(C(=O)Nc2ccc(F)c(Cl)c2)noc1C(C)C
t1/2 (Liver [3]): < 5 min
Activity [1]: 182%
t1/2 (Plasma [2]): 76 min

CC(C)c1cc(C(=O)Nc2ccc(F)cc2)no1
Activity [1]: 182%

CC(C)c1cc(C(=O)Nc2cccc(Cl)c2)no1
Activity [1]: 160%

CCN(CC)CCCC(C)Nc1ccnc2cc(Cl)ccc12 (stereo unspecified)
Activity (HEK293 [22]): Active
Activity (HEK293 [23]): Active
